Results: PMC12144996 (Acta Pharmaceutica Sinica. B, 2025)
Read-outs that look alike come from different tables or passages of the source.

Tests used:
MHV-A59 [1] = assay: Therapeutic treatment from 12 hpi in MHV-A59-infected BALB/c mice; assay type: in vivo, mouse hepatitis virus; details: 5 dpi; for Serum ALT and AST (liver injury markers): 50 mg/kg intragastric twice daily from 12 hpi, vs vehicle; for MHV replication in the lung (qRT-PCR and plaque assay): 500 mg/kg intragastric twice daily from 12 hpi
In short: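 BALB/c mice were infected intranasally with 4×10^5 PFU MHV-A59. At 5 dpi, lung and liver were assayed by qRT-PCR and L2-cell plaque assay. Orbital blood was clotted at room temperature and the serum run in ALT/AST kits.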

MHV-A59 [2] = assay type: in vivo, mouse hepatitis virus
MHV-A59 [3] = assay: Prophylactic ATV006 in MHV-A59-infected BALB/c mice, liver; assay type: in vivo, mouse hepatitis virus
MHV-A59 [4] = assay: Prophylactic ATV006 in intranasally MHV-A59-infected BALB/c mice, lung; assay type: in vivo, mouse hepatitis virus; details: 3 dpi
In short: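 BALB/c mice were inoculated intranasally with 4×10^5 PFU MHV-A59 under mild isoflurane anaesthesia. They received vehicle (n = 6) or test compound at 500, 250, 100 or 50 mg/kg intragastric twice daily as prophylaxis (n = 5). Lungs were taken at 3 dpi for qRT-PCR and for plaque assay on L2 cells (methyl cellulose overlay, crystal violet). Lung sections were zinc formalin-fixed, 4 μm, H&E stained.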

MHV-A59 [5] = assay: Delayed therapeutic treatment; assay type: in vivo, mouse hepatitis virus; details: 5 dpi; for Viral replication in the lung (qRT-PCR): start 24-96 hpi
In short: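 BALB/c mice under light isoflurane anaesthesia were infected intranasally with 4×10^5 PFU MHV-A59 in 40 μL DMEM. Test compound was started at delayed times post-infection and given every 12 h. At 5 dpi, lung and liver virus was measured by qRT-PCR and by plaque assay on L2 cells, with methyl cellulose overlay and crystal violet staining. Lungs were scored 0–4 for edema, mononuclear and PMN infiltration and hemorrhage; livers were blindly Ishak-scored. Serum ALT/AST measured by kit.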

MHV-A59 [6] = assay: Time-of-addition of ATV006 in MHV-A59-infected cells, viral load; assay type: cell-based, mouse hepatitis virus; details: ATV006 administered 48 h after the viral infection; MOI = 0.0001
[7] = rats; cited from earlier work
HCoV-OC43 = assay: Anti-human coronavirus activity, viral RNA by qRT-PCR, HCoV-OC43 in HCT-8 cells; assay type: cell-based; details: Betacoronavirus 1, OC43, HCT-8, read-out: EC50 for HCoV-OC43
TGEV = assay: Anti-animal coronavirus activity, viral load by qRT-PCR, TGEV in ST cells; assay type: cell-based, transmissible gastroenteritis virus; details: Alphacoronavirus 1, 48 h, read-out: EC50 for TGEV
In short: (§1)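 Cells seeded in 48-well plates and grown 24 h to about 90% confluence, then washed three times with serum-free medium. Infected at MOI 0.01 for 1 h at 37 °C, then given medium with test compound dilutions or DMSO. After 48 h at 37 °C, cells and supernatants were harvested for viral load by qRT-PCR. EC50 taken from the dose–response curve; mean ± SEM.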

[8] = cynomolgus monkeys; cited from earlier work
MHV = assay: Anti-animal coronavirus activity, viral load by qRT-PCR, MHV in L2 cells; assay type: cell-based, mouse hepatitis virus; details: Murine coronavirus, 48 h, read-out: EC50 for MHV
In short: as §1

PEDV = assay: Anti-animal coronavirus activity, viral load by qRT-PCR, PEDV in Vero E6 cells; assay type: cell-based; details: Porcine epidemic diarrhea virus, Vero C1008, 48 h, read-out: EC50 for PEDV
In short: as §1

HCoV-229E = assay: microbe, parasite or virus in culture; assay type: cell-based; details: Human coronavirus 229E, Huh-7, read-out: EC50 for HCoV-229E
HCoV-NL63 = assay type: cell-based; details: Human coronavirus NL63, LLC-MK2, read-out: EC50 for HCoV-NL63
[9] = […], GS-441524 50 mg/kg oral once daily
[10] = ATV006 500 mg/kg administered at 24 hpi
[11] = […], remdesivir 20 mg/kg intraperitoneal once daily

## N#C[C@@]1(c2ccc3c(N)ncnn23)O[C@H](CO)[C@@H](O)[C@H]1O [GS-441524, reference compound]
MHV-A59 [1]
  Serum ALT and AST (liver injury markers): significantly reduced the liver injury markers ALT and AST
  MHV replication in the lung (qRT-PCR and plaque assay): only ATV006 significantly inhibited MHV replication in the lung
MHV-A59 [1]; GS-441524 at 25, 50 mg/kg twice daily from 12 hpi
  Virus titers in the liver (plaque assay): below the detection limit of the plaque assay
MHV-A59 [2]; [9]
  Body weight compared with ATV006 (50 mg/kg): lower than that of mice treated with ATV006
  Survival: prevented MHV-infected mice from dying

## CC(C)C(=O)OC[C@H]1O[C@@](C#N)(c2ccc3c(N)ncnn23)[C@H](O)[C@@H]1O [ATV006]
MHV-A59 [3]; ATV006 50 mg/kg intragastric twice daily
  Inflammatory cell infiltration in the liver (histopathology): significant reduction in inflammatory cell infiltration
MHV-A59 [3]; ATV006 50 mg/kg intragastric twice daily, 3 dpi, vs control
  Serum ALT and AST (liver injury markers): lower in the ATV006-treated group than in the control group
MHV-A59 [3]; ATV006-treated group, prophylactic, 3 dpi
  Viral titers in the liver (plaque assay): below the detection limit
MHV-A59 [3]; ATV006 prophylactic, 3 dpi
  Expression of inflammatory cytokines in the liver: significant decrease in the expression of various inflammatory cytokines in the liver
MHV-A59 [1]
  Serum ALT and AST (liver injury markers): significantly reduced the liver injury markers ALT and AST
  MHV replication in the lung (qRT-PCR and plaque assay): significantly inhibited MHV replication in the lung
MHV-A59 [1]; ATV006 2-50 mg/kg intragastric twice daily from 12 hpi
  MHV replication in the liver (qRT-PCR): inhibited MHV replication in a dose-dependent manner
MHV-A59 [1]; ATV006 at 2, 10, 25, 50 mg/kg twice daily from 12 hpi
  Virus titers in the liver (plaque assay): below the detection limit of the plaque assay
MHV-A59 [4]; ATV006 500 mg/kg intragastric twice daily
  Inflammatory cell infiltration in lung (histopathology): vehicle-treated mice had more inflammatory cell infiltration compared to mice treated with ATV006
MHV-A59 [4]; ATV006 50-500 mg/kg intragastric twice daily
  MHV infectious particles in the lung (plaque assay): dose-dependent decrease in the number of MHV infectious particles
MHV-A59 [4]; ATV006 prophylactic
  Inflammatory cytokines and chemokines in the lung (Ifnβ, Cxcl10, Il6, Il1β, Ifnγ): significantly reduced the production of inflammatory cytokines and chemokines in the lung
MHV-A59 [5]; ATV006 2 mg/kg, delayed treatment
  MHV replication in the liver (qRT-PCR): ineffective
MHV-A59 [5]; ATV006 10 mg/kg administered at 24, 48 and 72 hpi
  Liver pathology (Ishak scoring): significantly reduced liver piecemeal necrosis, bridging necrosis, circumscribed hepatic necrosis, and portal inflammation
MHV-A59 [5]; ATV006 10 mg/kg, delayed treatment
  Serum ALT and AST levels: alleviated liver injury
MHV-A59 [5]; ATV006 50 mg/kg administered as late as 96 hpi
  Virus titers in the liver (plaque assay): reduced virus titers to levels undetectable by plaque assay
MHV-A59 [5]; ATV006 250 mg/kg every 12 h
  Viral replication in the lung (qRT-PCR): significant inhibition of viral replication only when ATV006 treatment (250 mg/kg) began no later than 24 hpi
MHV-A59 [5]; [10]
  Bleeding in the lungs (hemorrhage score): did not improve significantly
  Lung pathology: edema, monocyte and neutrophil infiltration: reduced pulmonary edema and monocyte and neutrophil infiltration
MHV-A59 [5]; ATV006 500 mg/kg every 12 h
  Viral replication in the lung (qRT-PCR): effective when started within 48 hpi
MHV-A59 [5]; ATV006 500 mg/kg initiated within 48 hpi
  Infectious viral particles in the lungs (plaque assay): No infectious viral particles were detected
MHV-A59 [5]; ATV006 10, 25 and 50 mg/kg administered at 24 or 48 hpi
  MHV replication in the liver (qRT-PCR): significantly inhibited MHV replication
MHV-A59 [6]
  Inhibition of MHV-A59 viral load: no inhibitory effect was observed
[7]
  Oral bioavailability: high oral bioavailability
MHV-A59 [2]; […], ATV006 2 mg/kg intragastric once daily
  Survival: all died by 10 dpi
MHV-A59 [2]; […], ATV006 5 to 50 mg/kg intragastric once daily
  Mortality and weight loss: effectively prevented mortality and weight loss
MHV-A59 [2]; mouse, in vivo, 2 mg/kg
  Reduction of viral titers in the liver: approximately sixfold
MHV-A59 [2]; mouse, in vivo, 50 mg/kg
  Live virus in the liver (plaque assay): no live virus was found in the liver
  Reduction of viral titers in the liver: 1,000,000 fold
HCoV-OC43
  EC50: 2.9 µM
TGEV
  EC50: 3.04 µM
[8]
  Oral bioavailability: high oral bioavailability
MHV
  EC50: 0.265 µM
PEDV
  EC50: 1.05 µM
HCoV-229E
  EC50: 1.12 µM
HCoV-NL63
  EC50: 0.8 µM

## CCC(CC)COC(=O)[C@H](C)N[P@](=O)(OC[C@H]1O[C@@](C#N)(c2ccc3c(N)ncnn23)[C@H](O)[C@@H]1O)Oc1ccccc1 [remdesivir, reference compound]
MHV-A59 [2]; [11]
  Body weight compared with ATV006 (50 mg/kg): lower than that of mice treated with ATV006
  Survival: prevented MHV-infected mice from dying
